Our source for the Ki and Ratio values is ChEMBL document CHEMBL1126914 (J Med Chem, 1993).

Square brackets hold non-standard residues; d marks the D form. Peptide text beside a SMILES is read from it. Tic = O=C(O)[C@@H]1Cc2ccccc2CN1; Aic = NC1(C(=O)O)Cc2ccccc2C1

The target of test [1] is Delta-type opioid receptor (Rattus norvegicus, UniProt P33533). The experiment in a line: Binding affinity was determined on delta [3H]DPDPE site in rat brain synaptosomes by radioreceptor assay. The class given is subcellular. Put shortly: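 δ sites labelled with 0.62 nM [3H]DPDPE; rat brain (minus cerebella) P2 synaptosomes, preincubated to remove endogenous opioids, 1.6 mg protein; 2 h at 22 °C in duplicate. Nonspecific defined with 1 μM DPDPE. Rapid filtration on GF/C filters with ice-cold buffered BSA washes; liquid scintillation counting; Ki from IC50 by Cheng–Prusoff.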

Test [2] has as its target Mu-type opioid receptor (Rattus norvegicus, UniProt P33535). Nature of the test: Binding affinity was determined on mu [3H]DAGO site in rat brain synaptosomes by radioreceptor assay. In kind it is subcellular. Put shortly:
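μ sites labelled with 0.68 nM [3H]DAGO; rat brain (minus cerebella) P2 synaptosomes, preincubated to remove endogenous opioids, 1.6 mg protein; 2 h at 22 °C in duplicate. Nonspecific defined with 1 μM DAGO. Rapid filtration on GF/C filters, washes with ice-cold buffered BSA; scintillation counting; Ki via Cheng–Prusoff from IC50.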

Test [3] is described as follows: Bioselectivity ratio of compound as guinea pig ileum to mouse vas deferens was determined. The class given is functional. Put shortly:
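GPI/MVD ratio of IC50s. GPI: 2–3 cm segments in Krebs with 70 μM hexamethonium and 0.125 μM mepyramine, 36 °C, 95% O2/5% CO2; transmural 0.5 ms, 0.1 Hz pulses at 1.5× maximal (~30 V); isotonic recording. MVD: 33 °C, field stimulation 0.1 Hz, 1 ms, 40 V; isometric recording. IC50 is 50% twitch inhibition, from four experiments.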

Sequence of Delta-type opioid receptor (P33533 whole entry): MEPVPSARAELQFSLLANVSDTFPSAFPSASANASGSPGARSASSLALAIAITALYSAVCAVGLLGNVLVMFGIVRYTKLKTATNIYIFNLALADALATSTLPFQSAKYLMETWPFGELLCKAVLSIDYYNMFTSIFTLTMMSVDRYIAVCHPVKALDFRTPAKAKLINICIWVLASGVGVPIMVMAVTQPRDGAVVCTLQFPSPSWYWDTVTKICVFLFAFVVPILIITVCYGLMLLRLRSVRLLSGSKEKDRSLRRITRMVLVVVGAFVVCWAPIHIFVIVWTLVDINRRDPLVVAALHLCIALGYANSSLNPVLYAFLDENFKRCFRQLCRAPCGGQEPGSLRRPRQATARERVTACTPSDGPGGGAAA
Sequence of Mu-type opioid receptor (P33535 whole entry): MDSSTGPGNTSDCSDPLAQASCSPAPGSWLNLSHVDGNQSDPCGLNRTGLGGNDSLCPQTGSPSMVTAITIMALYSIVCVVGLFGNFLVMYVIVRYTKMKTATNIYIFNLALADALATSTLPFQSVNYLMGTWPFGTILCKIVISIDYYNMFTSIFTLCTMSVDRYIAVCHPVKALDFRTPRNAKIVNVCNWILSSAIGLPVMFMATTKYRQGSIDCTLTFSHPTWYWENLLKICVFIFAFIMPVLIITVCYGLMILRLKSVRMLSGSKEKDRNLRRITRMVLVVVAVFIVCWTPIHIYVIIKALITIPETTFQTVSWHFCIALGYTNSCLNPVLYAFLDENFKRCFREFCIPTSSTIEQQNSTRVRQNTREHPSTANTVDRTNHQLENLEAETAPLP

What is called Ki is the equilibrium dissociation constant of an inhibitor or competing ligand from its target. Low readings indicate higher affinity, high ones lower affinity. `CC(C)[C@H](NC(=O)[C@H](CC(=O)O)NC(=O)[C@H](Cc1ccc2ccccc2c1)NC(=O)[C@@H](C)NC(=O)[C@@H](N)Cc1ccc(O)cc1)C(=O)N[C@H](C(=O)NCC(N)=O)C(C)C`: the inhibition constant (Ki) in test [1] was determined as 10.7 nM; in test [2], 770 nM.
Consider `CC(C)[C@H](NC(=O)[C@H](CC(=O)O)NC(=O)C1(NC(=O)[C@@H](C)NC(=O)[C@@H](N)Cc2ccc(O)cc2)Cc2ccccc2C1)C(=O)N[C@H](C(=O)NCC(N)=O)C(C)C` (H-Y[dA][Aic]DVVG-NH2), for which the Ki is 0.2 nM in test [1] and 56.2 nM in test [2]. For the same compound, the Ratio in test [3] was determined as 900.
For `CC(C)[C@H](NC(=O)[C@H](CC(=O)O)NC(=O)[C@H](CCc1ccccc1)NC(=O)[C@@H](C)NC(=O)[C@@H](N)Cc1ccc(O)cc1)C(=O)N[C@H](C(=O)NCC(N)=O)C(C)C`, the Ki in test [1] was found to be 4.84 nM; in test [2], 326 nM.
As to `CC(C)[C@H](NC(=O)[C@H](CC(=O)O)NC(=O)/C(=C\c1ccccc1)NC(=O)[C@@H](C)NC(=O)[C@@H](N)Cc1ccc(O)cc1)C(=O)N[C@H](C(=O)NCC(N)=O)C(C)C`, the values for the Ki in test [1] and in test [2] were 4.23 nM and 114 nM, respectively.
With `COc1ccc(C[C@H](NC(=O)[C@@H](C)NC(=O)[C@@H](N)Cc2ccc(O)cc2)C(=O)N[C@@H](CC(=O)O)C(=O)N[C@H](C(=O)N[C@H](C(=O)NCC(N)=O)C(C)C)C(C)C)cc1`, the values for the Ki in test [1] and in test [2] were 45.4 nM and 526 nM, respectively.
With `CC(C)[C@H](NC(=O)[C@H](CC(=O)O)NC(=O)C1(NC(=O)[C@@H](C)NC(=O)[C@@H](N)Cc2ccc(O)cc2)CCc2ccccc2C1)C(=O)N[C@H](C(=O)NCC(N)=O)C(C)C` (single isomer, unassigned; 15), the Ki was 0.07 nM in test [1] and 178 nM in test [2]. Further, the Ratio in test [3] is reported as 3522.
On to `CC(C)[C@H](NC(=O)[C@H](CC(=O)O)NC(=O)[C@H](Cc1cnc[nH]1)NC(=O)[C@@H](C)NC(=O)[C@@H](N)Cc1ccc(O)cc1)C(=O)N[C@H](C(=O)NCC(N)=O)C(C)C`, for which the figures for the Ki in test [1] and in test [2] were 45.5 nM and 3720 nM, respectively.
As for `CC(C)[C@H](NC(=O)[C@H](CC(=O)O)NC(=O)[C@H](Cc1cccc2ccccc12)NC(=O)[C@@H](C)NC(=O)[C@@H](N)Cc1ccc(O)cc1)C(=O)N[C@H](C(=O)NCC(N)=O)C(C)C`, the Ki stood at 0.61 nM in test [1] and 279 nM in test [2].
On to `CC(C)[C@H](NC(=O)[C@H](CC(=O)O)NC(=O)[C@H](Cc1c[nH]c2ccccc12)NC(=O)[C@@H](C)NC(=O)[C@@H](N)Cc1ccc(O)cc1)C(=O)N[C@H](C(=O)NCC(N)=O)C(C)C`, for which the figures for the Ki in test [1] and in test [2] were 2.34 nM and 323 nM, respectively.
For the compound `CC(C)[C@H](NC(=O)[C@H](CC(=O)O)NC(=O)[C@](C)(Cc1ccccc1)NC(=O)[C@@H](C)NC(=O)[C@@H](N)Cc1ccc(O)cc1)C(=O)N[C@H](C(=O)NCC(N)=O)C(C)C` (single isomer, unassigned; 6a), the Ki in test [1] was found to be 48.6 nM; in test [2], 3400 nM. For the same compound, the Ratio in test [3] is given as over 20.
Regarding `CC(C)[C@H](NC(=O)[C@H](CC(=O)O)NC(=O)[C@H](Cc1ccccc1)N(C)C(=O)[C@@H](C)NC(=O)[C@@H](N)Cc1ccc(O)cc1)C(=O)N[C@H](C(=O)NCC(N)=O)C(C)C`, the figures for the Ki in test [1] and in test [2] were 284 nM and 19000 nM, respectively.
As to `CC(C)[C@H](NC(=O)[C@H](CC(=O)O)NC(=O)C1(NC(=O)[C@@H](C)NC(=O)[C@@H](N)Cc2ccc(O)cc2)CCc2ccccc2C1)C(=O)N[C@H](C(=O)NCC(N)=O)C(C)C` (single isomer, unassigned; 15a), the values for the Ki in test [1] and in test [2] were 0.12 nM and 82.3 nM, respectively. Further, the Ratio in test [3] stood at 606.
`CC(C)[C@H](NC(=O)[C@H](CC(=O)O)NC(=O)[C@@H]1Cc2ccccc2CN1C(=O)[C@@H](C)NC(=O)[C@@H](N)Cc1ccc(O)cc1)C(=O)N[C@H](C(=O)NCC(N)=O)C(C)C` (H-Y[dA][Tic]DVVG-NH2): the Ki was 90.2 nM in test [1] and 7810 nM in test [2]. Also, in test [3], the Ratio was over 65.
For `CC(C)[C@H](NC(=O)[C@H](CC(=O)O)NC(=O)[C@](C)(Cc1ccccc1)NC(=O)[C@@H](C)NC(=O)[C@@H](N)Cc1ccc(O)cc1)C(=O)N[C@H](C(=O)NCC(N)=O)C(C)C` (single isomer, unassigned; 6), the Ki in test [1] stood at 69.1 nM; in test [2], 1360 nM. Moreover, in test [3], the Ratio is recorded as over 18.
Consider `CC(C)[C@H](NC(=O)[C@H](CC(=O)O)NC(=O)[C@H](Cc1ccc(O)cc1)NC(=O)[C@@H](C)NC(=O)[C@@H](N)Cc1ccc(O)cc1)C(=O)N[C@H](C(=O)NCC(N)=O)C(C)C`, for which the inhibition constant Ki is 34 nM in test [1] and 1180 nM in test [2].
`CC(C)[C@H](NC(=O)[C@H](CC(=O)O)NC(=O)[C@@H](NC(=O)[C@@H](C)NC(=O)[C@@H](N)Cc1ccc(O)cc1)c1ccccc1)C(=O)N[C@H](C(=O)NCC(N)=O)C(C)C`: the Ki came out at 2.85 nM in test [1] and 3750 nM in test [2].
`CC(C)[C@H](NC(=O)[C@H](CC(=O)O)NC(=O)[C@H](Cc1ccccc1)NC(=O)[C@@H](C)NC(=O)[C@@H](N)Cc1ccc(O)cc1)C(=O)N[C@H](C(=O)NCC(N)=O)C(C)C` [DELTORPHIN C]: the Ki in test [1] was determined as 0.31 nM; in test [2] it was 205 nM.
